In ChEMBL document CHEMBL4152327, “Homopiperazine-rhodamine B adducts of triterpenoic acids are strong mitocans” (Eur J Med Chem, 2018):

How the values were obtained:
[1] = test system: MCF7; test: Cytotoxicity against human MCF7 cells after 96 hrs by SRB assay; type: functional, cell-based; details: MCF7, 96 h
Outline: (§1)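 SRB assay; cells exposed to compound for 96 h. EC50 in µM averaged from three independent experiments, each in triplicate, with 95% confidence interval and mean ± standard mean error. Assay cut-off 30 µM.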

[2] = test system: A2780; test: Cytotoxicity against human A2780 cells after 96 hrs by SRB assay; type: functional, cell-based; details: A2780, 96 h; outline: as §1
[3] = test system: HT-29; test: Cytotoxicity against human HT-29 cells after 96 hrs by SRB assay; type: functional, cell-based; details: HT-29, 96 h; outline: as §1
[4] = test system: A-375; test: Cytotoxicity against human A375 cells after 96 hrs by SRB assay; type: functional, cell-based; details: A-375, 96 h; outline: as §1
[5] = test system: NIH3T3; test: Cytotoxicity against mouse NIH/3T3 cells after 96 hrs by SRB assay; type: cell-based; details: NIH3T3, 96 h; outline: as §1
[6] = test system: SW-1736; test: Cytotoxicity against human SW1736 cells after 96 hrs by SRB assay; type: functional, cell-based; details: SW-1736, 96 h; outline: as §1
[7] = Drug uptake in mitochondria of human A2780 cells at 100 nM after 24 hrs by rhodamine 123 staining-based fluorescence microscopic method; type: ADME; details: a2780, 24 h, 0.1 µM
Outline: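 A2780 cells, about 1·10^6 per 25 cm² flask, grown 24 h, then given fresh medium containing compound for 24 h (blank medium as control). Cells collected, centrifuged at 1200 rpm and 4 °C, washed in PBS, then mixed with Hoechst 33342/Rhodamine 123 solution (10 µg/ml). Incubated 30 min at 37 °C in the dark, washed, and viewed by epifluorescence microscopy.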

[8] = Selectivity index, ratio of EC50 for mouse NIH/3T3 cells to EC50 for human A2780 cells; type: toxicity; details: NIH/3T3 cells and A2780 cells, read-out: Ratio EC50

| Compound | EC50 [1] [nM] | EC50 [2] [nM] | EC50 [3] [nM] | EC50 [4] [nM] | EC50 [5] [nM] | EC50 [6] [nM] | Drug uptake [7] | selectivity ratio [8] |
| --- | --- | --- | --- | --- | --- | --- | --- | --- |
| CC(=O)O[C@@H]1CC[C@@]2(C)[C@@H](CC[C@]3(C)[C@@H]2C(=O)C=C2[C@@H]4[C@@H](C)[C@H](C)CC[C@]4(C)CC[C@]23C)[C@@]1(C)C(=O)N1CCCNCC1 | 2410 | 2850 | 1990 | 3210 | 900 | – | – | – |
| C=C(C)[C@@H]1CC[C@]2(C(=O)N3CCCNCC3)CC[C@]3(C)[C@H](CC[C@@H]4[C@@]5(C)CC[C@H](OC(C)=O)C(C)(C)[C@@H]5CC[C@]43C)[C@@H]12 | 1520 | 1610 | 1470 | – | 1050 | 1840 | – | – |
| CC(=O)O[C@@H]1CC[C@@]2(C)[C@@H](CC[C@]3(C)[C@@H]2C(=O)C=C2[C@@H]4[C@@H](C)[C@H](C)CC[C@]4(C)CC[C@]23C)[C@@]1(C)C(=O)NCc1ccccc1 | 9800 | 10800 | 20200 | 13700 | 28100 | – | – | – |
| CCN(CC)c1ccc2c(-c3ccccc3C(=O)N3CCCN(C(=O)[C@]4(C)[C@@H]5CC[C@]6(C)[C@H](C(=O)C=C7[C@@H]8[C@@H](C)[C@H](C)CC[C@]8(C)CC[C@]76C)[C@@]5(C)CC[C@H]4OC(C)=O)CC3)c3ccc(=[N+](CC)CC)cc-3oc2c1 | 390 | 450 | 500 | 510 | 400 | – | – | – |
| CCN(CC)c1ccc2c(-c3ccccc3C(=O)N3CCCN(C(=O)[C@@]4(C)CC[C@]5(C)CC[C@]6(C)C(=CC(=O)[C@@H]7[C@@]8(C)CC[C@H](OC(C)=O)C(C)(C)[C@@H]8CC[C@]76C)[C@@H]5C4)CC3)c3ccc(=[N+](CC)CC)cc-3oc2c1 | 220 | 220 | 280 | 760 | 330 | 220 | – | – |
| CC(=O)O[C@H]1CC[C@]2(C)[C@H]3CC=C4[C@@H]5CC(C)(C)CC[C@]5(C(=O)N5CCCNCC5)CC[C@@]4(C)[C@]3(C)CC[C@H]2C1(C)C | 1500 | 2310 | 1300 | 2300 | 1230 | 3250 | – | – |
| CCN(CC)c1ccc2c(-c3ccccc3C(=O)O[C@@H]3CC[C@@]4(C)[C@@H](CC[C@]5(C)[C@@H]4C(=O)C=C4[C@@H]6[C@@H](C)[C@H](C)CC[C@]6(C)CC[C@]45C)[C@@]3(C)C(=O)OC)c3ccc(=[N+](CC)CC)cc-3oc2c1 | 230 | 300 | 290 | 360 | 190 | – | – | – |
| C[C@H]1[C@H](C)CC[C@]2(C)CC[C@]3(C)C(=CC(=O)[C@@H]4[C@@]5(C)CC[C@@H](O)[C@](C)(C(=O)OCc6ccccc6)[C@@H]5CC[C@]43C)[C@H]12 | 26400 | 30100 | 28800 | 24800 | > 30000 | 24800 | – | – |
| CCN(CC)c1ccc2c(-c3ccccc3C(=O)O[C@H]3CC[C@@]4(C)[C@@H](CC[C@]5(C)[C@@H]4C(=O)C=C4[C@@H]6[C@@H](C)[C@H](C)CC[C@]6(C)CC[C@]45C)[C@@]3(C)C(=O)NCc3ccccc3)c3ccc(=[N+](CC)CC)cc-3oc2c1 | 490 | 530 | 550 | 590 | 400 | – | – | – |
| CC(=O)O[C@H]1CC[C@]2(C)[C@H]3CC=C4[C@@H]5[C@@H](C)[C@H](C)CC[C@]5(C(=O)N5CCCNCC5)CC[C@@]4(C)[C@]3(C)CC[C@H]2C1(C)C | 1610 | 2210 | 1880 | 1950 | 1810 | – | – | – |
| C[C@H]1[C@H](C)CC[C@]2(C)CC[C@]3(C)C(=CC(=O)[C@@H]4[C@@]5(C)CC[C@@H](O)[C@](C)(C(=O)NCc6ccccc6)[C@@H]5CC[C@]43C)[C@H]12 | 7300 | 10000 | 10700 | 12800 | 4900 | – | – | – |
| CC(=O)O[C@H]1CC[C@]2(C)[C@H]3C(=O)C=C4[C@@H]5C[C@@](C)(C(=O)N6CCCNCC6)CC[C@]5(C)CC[C@@]4(C)[C@]3(C)CC[C@H]2C1(C)C | 10700 | 12000 | 5110 | 18700 | 12300 | 18700 | – | – |
| CCN(CC)c1ccc2c(-c3ccccc3C(=O)N3CCCN(C(=O)[C@]45CC[C@@H](C)[C@H](C)[C@H]4C4=CC[C@@H]6[C@@]7(C)CC[C@H](OC(C)=O)C(C)(C)[C@@H]7CC[C@@]6(C)[C@]4(C)CC5)CC3)c3ccc(=[N+](CC)CC)cc-3oc2c1 | 30 | 20 | 40 | 40 | 140 | 40 | – | – |
| CCN(CC)c1ccc2c(-c3ccccc3C(=O)O[C@H]3CC[C@@]4(C)[C@@H](CC[C@]5(C)[C@@H]4C(=O)C=C4[C@@H]6[C@@H](C)[C@H](C)CC[C@]6(C)CC[C@]45C)[C@@]3(C)C(=O)OCc3ccccc3)c3ccc(=[N+](CC)CC)cc-3oc2c1 | 1380 | 1320 | 1710 | 1520 | 1010 | – | – | – |
| CCN(CC)c1ccc2c(-c3ccccc3C(=O)N3CCCN(C(=O)[C@]45CCC(C)(C)C[C@H]4C4=CC[C@@H]6[C@@]7(C)CC[C@H](OC(C)=O)C(C)(C)[C@@H]7CC[C@@]6(C)[C@]4(C)CC5)CC3)c3ccc(=[N+](CC)CC)cc-3oc2c1.[Cl-] | 30 | 10 | 40 | 30 | 170 | 30 | Active | 17 |
| C=C(C)[C@@H]1CC[C@]2(C(=O)O)CC[C@]3(C)[C@H](CC[C@@H]4[C@@]5(C)CC[C@H](O)C(C)(C)[C@@H]5CC[C@]43C)[C@@H]12 [BETULINIC ACID] | – | – | – | 17100 | – | 18300 | – | – |
